# Assays:
# [1] = target: T1, Multidrug resistance-associated protein 1 (Homo sapiens, UniProt P33527); experiment: Inhibition of MRP1 in human H69AR cells assessed as daunorubicin accumulation preincubated for 15 mins measured after 180 mins by flow cytometry; type: cell-based
# Summary of the method: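 H69 AR cells, about 60,000 per well in culture medium. Preincubated 15 min with compound diluted in unsupplemented medium, then daunorubicin added (20 µL of 30 µM solution). Held 180 min at 37 °C, 5% CO2, protected from light, to reach steady state. Cells resuspended; flow cytometry with 488 nm excitation, FL3 ≥670 nm. IC50 from four-parameter logistic with variable Hill slope; ≥3 independent experiments in duplicate.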
# [2] = target: T1, Multidrug resistance-associated protein 1; experiment: Inhibition of MRP1 in human H69AR cells incubated for 20 mins measured every 60 seconds by calcein-AM accumulation assay
# Homo sapiens = species on record: Homo sapiens; experiment: Inhibition of P-gp (unknown origin) at 10 uM after 30 mins by calcein AM accumulation assay
# BCRP (ABCG2) = target: T2, BCRP (ABCG2) (Homo sapiens, UniProt Q9UNQ0); experiment: Inhibition of BCRP (unknown origin) expressed in MDCK2 cells assessed as pheophorbide A accumulation at 10 uM preincubated for 20 mins measured after 120 mins by flow cytometry; type: cell-based, MDCK-II; settings: MDCK2 cells expressing BCRP, probe pheophorbide A
# T2 sequence (Q9UNQ0 whole entry): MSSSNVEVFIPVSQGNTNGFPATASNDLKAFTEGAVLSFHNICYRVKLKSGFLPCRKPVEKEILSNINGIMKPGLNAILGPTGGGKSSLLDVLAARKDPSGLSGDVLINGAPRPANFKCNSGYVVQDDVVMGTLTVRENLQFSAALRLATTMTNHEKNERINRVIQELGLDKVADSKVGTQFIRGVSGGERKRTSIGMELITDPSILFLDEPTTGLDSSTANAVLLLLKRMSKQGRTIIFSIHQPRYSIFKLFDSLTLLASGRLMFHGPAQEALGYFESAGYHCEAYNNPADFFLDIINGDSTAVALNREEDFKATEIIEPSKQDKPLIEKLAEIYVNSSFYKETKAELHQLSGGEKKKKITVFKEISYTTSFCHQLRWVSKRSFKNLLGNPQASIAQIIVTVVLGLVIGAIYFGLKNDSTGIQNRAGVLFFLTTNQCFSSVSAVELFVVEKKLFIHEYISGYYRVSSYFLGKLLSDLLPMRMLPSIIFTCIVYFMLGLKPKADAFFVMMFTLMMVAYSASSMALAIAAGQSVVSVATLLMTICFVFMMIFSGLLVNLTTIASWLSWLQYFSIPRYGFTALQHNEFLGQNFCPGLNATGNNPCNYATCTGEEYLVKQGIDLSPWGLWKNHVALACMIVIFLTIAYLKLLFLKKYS
# Summary of the method: (§1)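 MDCK II BCRP cells (GFP detected in FL1 to monitor BCRP expression), about 45,000 per well. Preincubated 20 min at 37 °C, 5% CO2 with compound (1–100 µM solutions, 20 µL into 200 µL final volume). Pheophorbide A added (20 µL of 5 µM solution) for 120 min to reach steady state. Cells resuspended, then flow cytometry: 488 nm excitation, FL3 ≥670 nm. […] The four-parameter logistic top was constrained to Ko143; ≥3 experiments in duplicate.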
# [3] = Cytotoxicity against human H69AR cells overexpressing MRP1 assessed as reduction in cell viability at 10 uM after 72 hrs by MTT assay; type: cell-based; settings: for Activity: h69ar, 72 h, 10 µM
# Summary of the method: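 H69 AR cells, about 20,000 per well, 72 h at 37 °C in humidified CO2 with compound at 10 µM. MTT (5 mg/mL, 20 µL) added for 1 h, then DMSO solubilization and absorbance 570 nm with 690 nm background. Viability scaled between plain medium (100%) and 10% DMSO (0%). ≥3 independent experiments in duplicate.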
# [4] = Cytotoxicity against human H69AR cells overexpressing MRP1 assessed as growth inhibition after 72 hrs by MTT assay; type: cell-based
# Summary of the method: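 H69 AR cells, about 20,000 per well, exposed 72 h at 37 °C in humidified CO2 to test compound diluted in culture medium (100 nM to 100 µM solutions, 20 µL added to 180 µL cells). Then MTT (5 mg/mL, 20 µL) for 1 h, formazan taken up in DMSO, absorbance 570 nm minus 690 nm. Plain medium set 100% viability, 10% DMSO 0%. GI50 from variable-slope nonlinear fit; ≥3 independent experiments in duplicate.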
# [5] = Inhibition of P-gp in human A2780/ADR cells after 30 mins by calcein AM accumulation assay; type: cell-based; settings: 0.5 h
# [6] = target: T1, Multidrug resistance-associated protein 1; experiment: Inhibition of MRP1 in human H69AR cells incubated for 20 mins measured […] by calcein-AM accumulation assay; type: cell-based
# Summary of the method: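 H69 AR cells, about 60,000 per well in Krebs-HEPES buffer pH 7.4. Incubated 20 min at 37 °C, 5% CO2 with compound (100 nM–100 µM solutions, 20 µL in 200 µL final volume). Calcein AM then added (20 µL of 3.125 µM). Fluorescence (ex 485/em 520 nm, 37 °C) read every 60 s. Slope between min 5 and 30 plotted against log concentration; four-parameter logistic fit; ≥3 experiments in duplicate.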
# [7] = target: T3, Broad substrate specificity ATP-binding cassette transporter ABCG2 (Homo sapiens, UniProt Q9UNQ0); experiment: Inhibition of BCRP (unknown origin) expressed in MDCK2 cells assessed as pheophorbide A accumulation preincubated for 20 mins measured after 120 mins by flow cytometry; type: cell-based, MDCK-II; summary of the method: as §1
# T3 sequence (Q9UNQ0 whole entry): T2 sequence (Q9UNQ0 whole entry)
# T1 sequence (P33527 whole entry): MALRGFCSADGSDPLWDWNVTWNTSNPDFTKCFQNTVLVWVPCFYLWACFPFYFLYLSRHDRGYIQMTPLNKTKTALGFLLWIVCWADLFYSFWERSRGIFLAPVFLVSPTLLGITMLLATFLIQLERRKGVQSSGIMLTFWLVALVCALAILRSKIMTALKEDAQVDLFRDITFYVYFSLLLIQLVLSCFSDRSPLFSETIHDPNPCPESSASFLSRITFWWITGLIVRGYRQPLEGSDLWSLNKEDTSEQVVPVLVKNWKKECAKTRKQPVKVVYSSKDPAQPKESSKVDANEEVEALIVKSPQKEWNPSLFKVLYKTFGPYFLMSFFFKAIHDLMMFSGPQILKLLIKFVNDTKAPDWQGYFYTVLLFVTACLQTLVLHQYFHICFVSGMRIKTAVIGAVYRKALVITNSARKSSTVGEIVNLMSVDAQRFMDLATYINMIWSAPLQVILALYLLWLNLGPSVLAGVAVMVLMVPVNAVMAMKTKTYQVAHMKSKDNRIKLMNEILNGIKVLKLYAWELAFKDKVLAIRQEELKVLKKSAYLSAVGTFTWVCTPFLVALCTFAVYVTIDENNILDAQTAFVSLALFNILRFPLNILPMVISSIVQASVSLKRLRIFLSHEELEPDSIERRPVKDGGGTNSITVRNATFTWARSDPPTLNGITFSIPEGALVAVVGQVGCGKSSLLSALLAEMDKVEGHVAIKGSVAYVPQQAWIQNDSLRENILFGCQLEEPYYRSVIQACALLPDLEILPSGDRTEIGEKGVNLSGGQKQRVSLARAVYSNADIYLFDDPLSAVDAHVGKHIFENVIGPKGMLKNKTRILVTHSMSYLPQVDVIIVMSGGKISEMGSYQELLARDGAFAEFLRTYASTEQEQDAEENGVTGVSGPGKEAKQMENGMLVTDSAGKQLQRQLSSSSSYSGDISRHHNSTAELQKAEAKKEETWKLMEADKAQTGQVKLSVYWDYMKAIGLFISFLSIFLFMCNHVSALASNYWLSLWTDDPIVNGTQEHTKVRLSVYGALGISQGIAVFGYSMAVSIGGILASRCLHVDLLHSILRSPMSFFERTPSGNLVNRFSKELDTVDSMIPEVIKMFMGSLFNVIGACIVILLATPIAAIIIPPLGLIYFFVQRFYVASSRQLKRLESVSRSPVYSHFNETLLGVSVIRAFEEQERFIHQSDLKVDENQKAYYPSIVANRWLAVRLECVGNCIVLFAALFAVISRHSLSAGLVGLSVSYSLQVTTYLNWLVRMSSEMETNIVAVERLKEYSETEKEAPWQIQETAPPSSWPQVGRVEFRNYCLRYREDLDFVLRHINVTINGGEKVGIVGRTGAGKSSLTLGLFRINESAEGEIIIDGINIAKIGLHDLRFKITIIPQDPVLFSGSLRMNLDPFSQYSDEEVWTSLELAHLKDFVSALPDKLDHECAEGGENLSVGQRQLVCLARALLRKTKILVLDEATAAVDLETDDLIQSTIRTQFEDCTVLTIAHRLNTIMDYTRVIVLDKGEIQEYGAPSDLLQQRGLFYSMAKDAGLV
compound,measurement,setting,value
N#Cc1cn(CCCc2ccccc2)c2c(N3CCN(Cc4ccccc4)CC3)ncnc12,IC50,[1],2360 nM
same,IC50,[2],3150 nM
same,inhibition,Homo sapiens,> 25%
same,"inhibition at 2 h, 10 µM",BCRP (ABCG2),< 25%
N#Cc1cn(-c2ccccc2)c2c(N3CCN(CCc4ccccc4)CC3)ncnc12,IC50,[1],340 nM
same,"cytotoxicity at 72 h, 10 µM","[3]; H69AR cells overexpressing MRP1, read-out: INH",40%
same,IC50,[2],750 nM
same,GI50 at 72 h,[4],23.6 µM
same,inhibition,Homo sapiens,> 25%
same,"inhibition at 2 h, 10 µM",BCRP (ABCG2),< 25%
same,IC50,[5],6.82 µM
CC(C)n1cc(C#N)c2ncnc(N3CCN(CCc4ccccc4)CC3)c21,IC50,[1],1240 nM
same,IC50,[2],821 nM
same,inhibition,Homo sapiens,> 25%
same,"inhibition at 2 h, 10 µM",BCRP (ABCG2),< 25%
N#Cc1cn(Cc2ccccc2)c2c(N3CCN(CCc4ccccc4)CC3)ncnc12,IC50,[1],623 nM
same,IC50,[2],1000 nM
same,inhibition,Homo sapiens,> 25%
same,"inhibition at 2 h, 10 µM",BCRP (ABCG2),< 25%
same,IC50,[5],10.6 µM
N#Cc1c2n(c3c(N4CCN(c5ccccc5)CC4)ncnc13)CCCCC2,IC50,[1],15100 nM
same,inhibition,Homo sapiens,> 25%
same,"inhibition at 2 h, 10 µM",BCRP (ABCG2),> 25%
same,IC50,[6],8980 nM
N#Cc1cn(-c2ccccc2)c2c(N3CCN(Cc4ccccc4)CC3)ncnc12,IC50,[1],866 nM
same,IC50,[2],1220 nM
same,inhibition,Homo sapiens,> 25%
same,"inhibition at 2 h, 10 µM",BCRP (ABCG2),< 25%
N#Cc1cn(CCc2ccccc2)c2c(N3CCN(Cc4ccccc4)CC3)ncnc12,IC50,[1],983 nM
same,IC50,[2],910 nM
same,inhibition,Homo sapiens,> 25%
same,"inhibition at 2 h, 10 µM",BCRP (ABCG2),< 25%
CN1CCN(c2ncnc3c(C#N)c4n(c23)CCCC4)CC1,IC50,[1],2870 nM
same,IC50,[2],5060 nM
same,IC50,[7],4.25 µM
same,inhibition,Homo sapiens,> 25%
same,"inhibition at 2 h, 10 µM",BCRP (ABCG2),> 25%
N#Cc1cn(CCc2ccccc2)c2c(N3CCN(CCc4ccccc4)CC3)ncnc12,IC50,[1],1120 nM
same,IC50,[2],1020 nM
same,inhibition,Homo sapiens,> 25%
same,"inhibition at 2 h, 10 µM",BCRP (ABCG2),< 25%
same,IC50,[5],32.5 µM
N#Cc1c2n(c3c(NCCc4ccccc4)ncnc13)CCCC2,IC50,[1],4980 nM
same,IC50,[2],8370 nM
same,inhibition,Homo sapiens,> 25%
same,"inhibition at 2 h, 10 µM",BCRP (ABCG2),> 25%
Cn1cc(C#N)c2ncnc(N3CCN(CCc4ccccc4)CC3)c21,IC50,[1],700 nM
same,IC50,[2],714 nM
same,inhibition,Homo sapiens,> 25%
same,"inhibition at 2 h, 10 µM",BCRP (ABCG2),< 25%
N#Cc1c2n(c3c(NCc4ccccc4)ncnc13)CCCC2,IC50,[1],8800 nM
same,IC50,[2],14200 nM
same,IC50,[7],15.8 µM
same,inhibition,Homo sapiens,> 25%
same,"inhibition at 2 h, 10 µM",BCRP (ABCG2),> 25%
N#Cc1c2n(c3c(N4CCN(CCc5ccccc5)CC4)ncnc13)CCCCC2,IC50,[1],643 nM
same,Activity,[3],Non-toxic
same,GI50 at 72 h,[4],79.8 µM
same,IC50,[7],9.94 µM
same,inhibition,Homo sapiens,> 25%
same,"inhibition at 2 h, 10 µM",BCRP (ABCG2),> 25%
same,IC50,[5],19.2 µM
same,IC50,[6],833 nM
N#Cc1cn(CCCc2ccccc2)c2c(N3CCN(CCc4ccccc4)CC3)ncnc12,IC50,[1],586 nM
same,IC50,[2],956 nM
same,inhibition,Homo sapiens,> 25%
same,"inhibition at 2 h, 10 µM",BCRP (ABCG2),< 25%
N#Cc1c2n(c3c(N4CCN(C(c5ccccc5)c5ccccc5)CC4)ncnc13)CCCC2,IC50,[1],1070 nM
same,IC50,[2],1620 nM
same,IC50,[7],14.3 µM
same,inhibition,Homo sapiens,> 25%
same,"inhibition at 2 h, 10 µM",BCRP (ABCG2),> 25%
N#Cc1cn(Cc2ccccc2)c2c(N3CCN(Cc4ccccc4)CC3)ncnc12,IC50,[1],876 nM
same,IC50,[2],2770 nM
same,inhibition,Homo sapiens,> 25%
same,"inhibition at 2 h, 10 µM",BCRP (ABCG2),< 25%
N#Cc1c2n(c3c(N4CCN(c5ccccc5)CC4)ncnc13)CCCC2,IC50,[1],2900 nM
same,IC50,[2],2560 nM
same,IC50,[7],5.91 µM
same,inhibition,Homo sapiens,> 25%
same,"inhibition at 2 h, 10 µM",BCRP (ABCG2),> 25%
N#Cc1c2n(c3c(N4CCN(CCc5ccccc5)CC4)ncnc13)CCCC2,IC50,[1],197 nM
same,Activity,[3],Non-toxic
same,IC50,[2],370 nM
same,GI50 at 72 h,[4],39.9 µM
same,IC50,[7],8.19 µM
same,inhibition,Homo sapiens,> 25%
same,"inhibition at 2 h, 10 µM",BCRP (ABCG2),> 25%
same,IC50,[5],18.8 µM
N#Cc1c2n(c3c(N4CCN(Cc5ccccc5)CC4)ncnc13)CCCC2,IC50,[1],636 nM
same,IC50,[2],671 nM
same,IC50,[7],8.24 µM
same,inhibition,Homo sapiens,> 25%
same,"inhibition at 2 h, 10 µM",BCRP (ABCG2),> 25%
same,IC50,[5],32.3 µM
CCn1cc(C#N)c2ncnc(N3CCN(CCc4ccccc4)CC3)c21,IC50,[1],789 nM
same,IC50,[2],1060 nM
same,inhibition,Homo sapiens,> 25%
same,"inhibition at 2 h, 10 µM",BCRP (ABCG2),< 25%
CCCn1cc(C#N)c2ncnc(N3CCN(CCc4ccccc4)CC3)c21,IC50,[1],418 nM
same,IC50,[2],543 nM
same,inhibition,Homo sapiens,> 25%
same,"inhibition at 2 h, 10 µM",BCRP (ABCG2),< 25%
same,IC50,[5],41.9 µM
N#Cc1c2n(c3c(N4CCN(C(c5ccccc5)c5ccccc5)CC4)ncnc13)CCCCC2,IC50,[1],1010 nM
same,IC50,[7],8.71 µM
same,inhibition,Homo sapiens,> 25%
same,"inhibition at 2 h, 10 µM",BCRP (ABCG2),> 25%
same,IC50,[5],28.6 µM
same,IC50,[6],1950 nM
N#Cc1c2n(c3c(Nc4ccccc4)ncnc13)CCCC2,IC50,[1],9410 nM
same,IC50,[2],14200 nM
same,IC50,[7],7.68 µM
same,inhibition,Homo sapiens,> 25%
same,"inhibition at 2 h, 10 µM",BCRP (ABCG2),> 25%
